Assay results reported in ChEMBL document CHEMBL1641407, “Imidazo[4,5-d]thiazolo[5,4-b]pyridine based inhibitors of IKK2: synthesis, SAR, PK/PD and activity in a preclinical model of rheumatoid arthritis” (Bioorg Med Chem Lett, 2011).

How the values were obtained:
[1] = biological target: T1, Inhibitor of nuclear factor kappa-B kinase subunit beta (Homo sapiens, UniProt O14920); assay: Inhibition of IKK2
T1 sequence (O14920 whole entry): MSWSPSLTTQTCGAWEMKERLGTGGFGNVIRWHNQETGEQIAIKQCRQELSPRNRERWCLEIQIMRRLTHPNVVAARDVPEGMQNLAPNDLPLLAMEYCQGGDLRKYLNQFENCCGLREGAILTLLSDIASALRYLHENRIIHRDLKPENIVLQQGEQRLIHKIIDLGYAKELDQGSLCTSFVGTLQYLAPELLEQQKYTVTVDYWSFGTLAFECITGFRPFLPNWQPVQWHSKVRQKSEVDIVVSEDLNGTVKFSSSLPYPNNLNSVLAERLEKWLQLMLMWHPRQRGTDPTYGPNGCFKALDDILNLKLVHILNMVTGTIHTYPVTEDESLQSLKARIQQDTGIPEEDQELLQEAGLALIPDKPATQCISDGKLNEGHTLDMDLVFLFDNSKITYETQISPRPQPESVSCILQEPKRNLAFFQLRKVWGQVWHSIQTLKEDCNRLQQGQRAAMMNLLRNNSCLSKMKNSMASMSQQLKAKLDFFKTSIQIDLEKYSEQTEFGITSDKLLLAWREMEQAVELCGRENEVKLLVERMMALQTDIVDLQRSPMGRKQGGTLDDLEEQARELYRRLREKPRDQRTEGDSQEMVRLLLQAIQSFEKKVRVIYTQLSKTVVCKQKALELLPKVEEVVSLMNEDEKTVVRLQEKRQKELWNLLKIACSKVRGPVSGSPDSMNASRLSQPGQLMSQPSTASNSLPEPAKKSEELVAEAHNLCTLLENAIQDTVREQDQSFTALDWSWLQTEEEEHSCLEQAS
Procedure, shortened: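 IKK-2 added at room temperature to 50 µg/mL GST-IκBα with ATP in 25 mM Tris·HCl, pH 7.5, containing MgCl₂, phosphate salts, NaCl, KCl, 1 mM DTT, 5% glycerol and BSA. Stopped after 60 min with 33 mM EDTA. Phospho-IκBα read by fluorescence-polarization competition between an anti-phospho-IκBα antibody and a fluorescein-labelled phosphopeptide.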

PBMC = assay: Antiinflammatory activity in human PBMC assessed as inhibition of LPS-induced TNFalpha release treated for 5 mins before LPS challenge measured after 6 hrs by ELISA; type: functional, cell-based
Procedure, shortened: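 PBMCs purified from heparinized healthy-volunteer blood by Ficoll-Hypaque gradient and suspended at 5 × 10⁶/mL in RPMI with 10% FBS. Cells preincubated with compound (0.2% DMSO) for 5 min at room temperature. LPS added from a 200 ng/mL stock, then 6 h at 37 °C. Medium TNF-α measured by ELISA. IC50 by linear regression.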

[2] = Half life in rat at 2 mg/kg, iv and 10 mg/kg, po; type: ADME, organism-based; conditions: in vivo
[3] = Clearance in rat at 2 mg/kg, iv and 10 mg/kg, po; type: ADME, organism-based; conditions: in vivo
[4] = biological target: T2, Inhibitor of nuclear factor kappa-B kinase subunit alpha (Homo sapiens, UniProt O15111); assay: Inhibition of IKK1
T2 sequence (O15111 whole entry): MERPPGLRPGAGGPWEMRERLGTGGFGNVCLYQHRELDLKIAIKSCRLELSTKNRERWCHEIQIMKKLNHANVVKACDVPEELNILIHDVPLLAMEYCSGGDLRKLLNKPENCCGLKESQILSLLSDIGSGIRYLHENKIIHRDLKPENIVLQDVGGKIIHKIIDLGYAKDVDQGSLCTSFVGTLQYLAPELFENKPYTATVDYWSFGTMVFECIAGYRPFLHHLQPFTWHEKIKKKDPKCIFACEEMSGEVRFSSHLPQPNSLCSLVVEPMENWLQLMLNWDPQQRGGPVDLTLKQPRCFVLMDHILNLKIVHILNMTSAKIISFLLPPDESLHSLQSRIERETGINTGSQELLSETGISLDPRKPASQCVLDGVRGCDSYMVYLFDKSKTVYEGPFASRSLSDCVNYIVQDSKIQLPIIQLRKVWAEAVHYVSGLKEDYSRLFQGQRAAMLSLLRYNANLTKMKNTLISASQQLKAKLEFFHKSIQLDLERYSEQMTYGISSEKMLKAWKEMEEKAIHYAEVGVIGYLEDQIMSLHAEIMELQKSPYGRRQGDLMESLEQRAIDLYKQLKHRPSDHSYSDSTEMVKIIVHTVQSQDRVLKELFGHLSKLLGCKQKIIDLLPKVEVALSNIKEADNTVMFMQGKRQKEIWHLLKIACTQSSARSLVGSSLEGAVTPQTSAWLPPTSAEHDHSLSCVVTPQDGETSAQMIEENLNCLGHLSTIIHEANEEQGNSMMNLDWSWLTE

Blood [5] = assay: Antiinflammatory activity in human whole blood assessed as inhibition of LPS-induced TNFalpha release treated for 5 mins before LPS challenge measured after 6 hrs by ELISA; type: functional, tissue-based
[6] = biological target: Death-associated protein kinase 2 (Homo sapiens) (UniProt Q9UIK4); assay: Residual activity at DAPK2 at 10 uM relative to control
Blood [7] = assay: Antiinflammatory activity in mouse whole blood assessed as inhibition of LPS-induced TNFalpha release treated for 5 mins before LPS challenge measured after 6 hrs by ELISA; type: functional, tissue-based
Rattus norvegicus = assay: Metabolic stability in rat assessed as metabolite (S)-N-(1-(3-(5-amino-8-methyl-8H-imidazo[4,5-d]thiazolo[5,4-b]pyridin-2-yl)phenyl)ethyl)acetamide total AUC at 2 mg/kg, iv and 10 mg/kg, po; type: ADME, organism-based; conditions: in vivo
Mus musculus [8] = assay: Metabolic stability in mouse assessed as metabolite (S)-N-(1-(3-(5-amino-8-methyl-8H-imidazo[4,5-d]thiazolo[5,4-b]pyridin-2-yl)phenyl)ethyl)acetamide total AUC at 2 mg/kg, iv and 10 mg/kg, po; type: ADME, organism-based; conditions: in vivo
Canis familiaris = assay: Metabolic stability in dog assessed as metabolite (S)-N-(1-(3-(5-amino-8-methyl-8H-imidazo[4,5-d]thiazolo[5,4-b]pyridin-2-yl)phenyl)ethyl)acetamide total AUC at 2 mg/kg, iv; type: ADME, organism-based, Canis lupus familiaris; parameters: dose 2 mg/kg, route intravenous, time AUCmax; conditions: in vivo
[9] = biological target: Serine/threonine-protein kinase 16 (Homo sapiens) (UniProt O75716); assay: Residual activity at STK16 at 10 uM relative to control
Mus musculus [10] = assay: Antiinflammatory activity in po dosed BALB/c mouse assessed as inhibition of LPS-induced TNFalpha release administered for 5 hrs before LPS challenge measured after 6.5 hrs post dose by ELISA; type: functional, organism-based
Procedure, shortened: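 BALB/c female mice, 6–8 weeks old, n = 7–8 per treatment. Compounds given by oral gavage at 30 and 100 mg/kg in PEG400/HCl/Tween80/water; controls received vehicle alone. Five hours later, E. coli O111:B4 LPS 50 µg/kg ip. Serum collected 90 min after LPS, TNF-α measured by ELISA. Drug exposure sampled 6.5 h post-dose. Mean ± standard error.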

Serine/threonine-protein kinase 16 (Homo sapiens), sequence (O75716 whole entry): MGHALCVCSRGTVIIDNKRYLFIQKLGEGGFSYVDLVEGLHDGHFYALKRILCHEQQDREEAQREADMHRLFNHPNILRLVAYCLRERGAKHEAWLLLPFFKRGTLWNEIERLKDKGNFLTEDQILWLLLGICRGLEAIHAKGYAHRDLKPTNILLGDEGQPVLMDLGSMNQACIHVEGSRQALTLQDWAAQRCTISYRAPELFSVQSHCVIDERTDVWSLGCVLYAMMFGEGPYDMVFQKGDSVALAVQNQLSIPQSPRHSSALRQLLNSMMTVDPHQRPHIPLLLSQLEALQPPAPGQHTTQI
Death-associated protein kinase 2 (Homo sapiens), sequence (Q9UIK4 whole entry, looked up): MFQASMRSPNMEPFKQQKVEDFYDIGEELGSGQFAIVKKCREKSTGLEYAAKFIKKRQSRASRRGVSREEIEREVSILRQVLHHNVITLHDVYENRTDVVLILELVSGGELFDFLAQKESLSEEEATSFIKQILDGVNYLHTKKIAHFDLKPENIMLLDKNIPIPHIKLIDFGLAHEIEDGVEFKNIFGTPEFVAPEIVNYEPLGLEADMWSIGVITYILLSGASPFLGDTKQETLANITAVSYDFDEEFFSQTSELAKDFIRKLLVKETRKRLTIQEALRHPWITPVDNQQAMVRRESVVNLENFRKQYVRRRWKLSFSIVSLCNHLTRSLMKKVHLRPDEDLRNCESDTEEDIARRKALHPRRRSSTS

Row | SMILES | IC50 [1] | IC50 (PBMC) | further results
1 | CCNc1nc2sc(-c3cccc([C@H](C)NC(=O)c4cccc(S(C)(=O)=O)c4)c3)nc2c2c1ncn2C | 41 nM | 220 nM | half-life [2]: 90 min; clearance [3]: 5.1 mL/min/kg
2 | CNc1nc2sc(-c3cccc(C(C)NC(C)=O)c3)nc2c2c1ncn2C (stereo not given) | 9 nM | 170 nM | IC50 [4]: 430 nM
3 | Cc1ccc2nc(NCCN)c3ncc(C)n3c2c1 [BMS-345541] | – | 1000 nM | –
4 | CC(=O)NCc1cc(-c2cc3nc(NC4CC4)c4ncn(C)c4n3n2)ccc1F | – | 730 nM | –
5 | CC(=O)N[C@@H](C)c1cccc(-c2nc3c(nc(N)c4ncn(C)c43)s2)c1 | 13 nM | 290 nM | IC50 (Blood [5]): 2000 nM; residual activity [6]: < 10%; IC50 (Blood [7]): 1000 nM; AUC (Rattus norvegicus): 2400 nM; AUC (Mus musculus [8]): 3.37 µM; AUC (Canis familiaris): 400 nM; residual activity [9]: < 10%; inhibition (Mus musculus [10]): Dose-dependent effect
6 | CNc1nc2sc(-c3ccc(CNC(C)=O)cc3)nc2c2c1ncn2C | 60 nM | 530 nM | –
7 | COc1nc2sc(-c3cccc([C@H](C)NC(C)=O)c3)nc2c2c1ncn2C | > 500 nM | > 10000 nM | –
8 | CC(=O)N[C@@H](C)c1cccc(-c2nc3c(nc(NC(=O)N(C)C)c4ncn(C)c43)s2)c1 | 130 nM | – | –
9 | CC(=O)N[C@@H](C)c1cccc(-c2nc3c(nc(N(C)C)c4ncn(C)c43)s2)c1 | 100 nM | 990 nM | –
10 | CCNc1nc2sc(-c3cccc(C(C)(C)NC(C)=O)c3)nc2c2c1ncn2C | 36 nM | 400 nM | –

Now from value to compound, other results behind:

Row | IC50 [1] | SMILES | IC50 (PBMC) | further results
11 | 49 nM | CC(=O)N[C@@H](C)c1cccc(-c2nc3c(nc(NCCN)c4ncn(C)c43)s2)c1 | 4890 nM | –
12 | 78 nM | CCNc1nc2sc(-c3cccc([C@H](C)NC(=O)c4cc(C)on4)c3)nc2c2c1ncn2C | 940 nM | half-life [2]: 168 min; clearance [3]: 2.8 mL/min/kg
13 | 39 nM | CCNCC(=O)N[C@@H](C)c1cccc(-c2nc3c(nc(NCC)c4ncn(C)c43)s2)c1 | 440 nM | –
14 | 57 nM | CC(=O)N[C@@H](C)c1cccc(-c2nc3c(nc(NCC(F)(F)F)c4ncn(C)c43)s2)c1 | 1360 nM | –
15 | 6 nM | CNc1nc2sc(-c3cccc([C@H](C)NC(C)=O)c3)nc2c2c1ncn2C | 80 nM | IC50 [4]: 230 nM
16 | 28 nM | CNc1nc2sc(-c3cccc([C@@H](C)NC(C)=O)c3)nc2c2c1ncn2C | 560 nM | –
17 | 55 nM | CCNc1nc2sc(-c3cccc([C@@H](C)NC(C)=O)c3)nc2c2c1ncn2C | 700 nM | –
18 | 16 nM | CCNc1nc2sc(-c3cccc([C@H](C)NC(=O)COCC)c3)nc2c2c1ncn2C | 600 nM | –
19 | 10 nM | CCNc1nc2sc(-c3cccc([C@H](C)NC(=O)C4CCN(C)CC4)c3)nc2c2c1ncn2C | 560 nM | clearance [3]: 130 mL/min/kg
20 | 34 nM | CCNc1nc2sc(-c3cccc([C@H](C)NC(=O)C4(C)CC4)c3)nc2c2c1ncn2C | 440 nM | half-life [2]: 120 min; clearance [3]: 7.5 mL/min/kg
21 | 20 nM | CCNc1nc2sc(-c3cccc([C@H](C)NC(=O)C4CCNCC4)c3)nc2c2c1ncn2C | 290 nM | half-life [2]: 174 min; clearance [3]: 3 mL/min/kg
22 | 27 nM | CCNc1nc2sc(-c3cccc([C@H](C)NC(=O)CNC(C)=O)c3)nc2c2c1ncn2C | 480 nM | –
